Variants at the floor of the assay were thinned out.
B1: tRNA (parent)
chain: GUUCCGUUGGCGUAAUGGUAACGCGUCUCCCUCCUAAGGAGAAGACUGCGGGUUCGAGUCCCGUACGGAACG

Variants of: B1
Assay: yeast fitness relative to wild type (ratio to wild type); higher = fitter; tRNA-Arg(CCU), competitive growth, 37 C, YPD
How it was run: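 Variants of the tRNA-Arg(CCU) gene were chemically synthesised with a 3% per-site mutation rate across 69 sites and placed at the native genomic locus in Saccharomyces cerevisiae. Six parallel replicates of the pooled strains were competed in YPD at 37°C for 24 hours, and gene amplicons from the start and end populations were read by 100-nucleotide paired-end sequencing. Darwinian fitness relative to wild type was derived from changes in genotype frequencies. Genotypes required ≥ 100 starting reads, and estimates < 0.5 were set to 0.5.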

Variant	yeast fitness
C11G C46U A65U	0.561
C11G G12A C30G C31G U32A C66U	≤ 0.5
C11U A20C C29G G56C G58A	0.693
C11U A14G C24G C27U A36G G41A A42C	≤ 0.5
C11U A20U C29G U47G G63A A70U	≤ 0.5
C11G U35C C46U C61U	≤ 0.5
C11U A20G C24G	0.506
C11U A14G C24G C27U G41A A42C	≤ 0.5
C11U A15G A21G C34U G44A C61A A70C	≤ 0.5
C11U A15G A65G	0.766
C11U A20U C24U G38A C49A A70U	≤ 0.5
C11U A20U C24U C29A C49U A70G	≤ 0.5
C11G G12A C27U A43G G67A	0.606
C11G G25A C27U	0.687
C11U A14U G18A C31U C46G U47A A65C	≤ 0.5
C11U A21G C24A G52A	≤ 0.5
C11G G38A C66U	≤ 0.5
C11U A20G A37G U54A U59G	≤ 0.5
C11G G67U A69C	0.528
C11U A20U C30A G38A G51A U54A	≤ 0.5
C11G U32C G48A C60G	≤ 0.5

Variant	yeast fitness
C11G G25A U35C A36U	≤ 0.5
C11U A14U G18A G41A A42C G50C A70G	0.552
C11U A15G G23A C60A C61U G63C C66U	≤ 0.5
C11G G41A A70G	≤ 0.5
C11U A21C A42G A69C	≤ 0.5
C11G U32G A45G C49U A70U	≤ 0.5
C11U A14U C24G A42G	0.54
C11U A21G C24A	0.529
C11G C49U G58C	0.597
C11U A20U G39A A65C	0.533
C11G U59A C61A	≤ 0.5
C11U A14U C34U A57G	≤ 0.5
C11G C49U C61A A70G	≤ 0.5
C11U A15C C27A G68A	≤ 0.5
C11G U26C C31A A43U C61A	≤ 0.5
C11U A15G A69U	0.765
C11G U53A C55U G56C	≤ 0.5
C11G G39C U47C G68C	≤ 0.5
C11U A14G C27A G48A U53A C61G	≤ 0.5
C11U A15C A65C A70U	≤ 0.5
C11G U32A A36G C46U	0.592

Variant	yeast fitness
C11G U28A A70U	≤ 0.5
C11G G41A G44C C66G	≤ 0.5
C11U A15G G48C	0.511
C11G G12A A42U	≤ 0.5
C11U A15C A21G C24G U28A	≤ 0.5
C11U A14G G58A A69C	≤ 0.5
C11U A21G C29U C55G	≤ 0.5
C11G G17A C22U C27U A57C	≤ 0.5
C11G U16A U28C C29U G39A U59G U64A	≤ 0.5
C11G G23C U35G G39C G50C C66A	≤ 0.5
C11G C34U A42C C61A A70U	≤ 0.5
C11U A14C C29G C30G A36U A40U	0.591
C11U A14U C24G G44A C49U	≤ 0.5
C11U A14G A20G C24G	≤ 0.5
C11U A15G G18A C31A A36G C61G	0.513
C11G U32G A57C C62U C66U	0.556
C11G C49U A70G	0.573
C11G U54A	≤ 0.5
C11G G52A A69C	≤ 0.5
C11G C46A C61G A65G	≤ 0.5
C11G U32A G68A	0.746

Variant	yeast fitness
C11U A15G	1.01
C11G G41C A42C A43U	≤ 0.5
C11U A21C C27G G39C C66U	≤ 0.5
C11G G17C C29U G51A C62U A69C	≤ 0.5
C11G C46U G51A	0.649
C11G G18C A20U C33G C34G G50C	0.632
C11U A21C G67A	0.597
C11U A14G C27G C31U	0.618
C11U A14G C29U G39A	≤ 0.5
C11G U19C G58C	≤ 0.5
C11G U13G C55G C66U	≤ 0.5
C11G G63A	0.605
C11G G63C	0.543
C11G G58C	0.589
C11G U32C C60G	≤ 0.5
C11U A21C C22G	0.657
C11G C49U G58C C61A A65U	≤ 0.5
C11G G23A G38A G39C G50A G56C	0.613
C11G G67C	0.581
C11U A15C G44A A65U	≤ 0.5

Reference: the RNAGym collection of RNA variant scans (doi:10.1126/science.aae0568)
